Tests used:
[1] = test system: Escherichia coli; assay: Antibacterial activity against Escherichia coli; format: functional
In short: (§1)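 Broth microdilution MIC following CLSI guidelines, in cation-adjusted Mueller-Hinton broth, incubated at 35°C. Recent clinical isolates and reference strains, with identity confirmed by automated and standard microbiological methods. Results reported as MIC range, MIC50 and MIC90.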

[2] = test system: Staphylococcus aureus; assay: Antibacterial activity against oxacillin and levofloxacin-resistant Staphylococcus aureus; format: functional
In short: (§2)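 Broth microdilution MIC per CLSI guidelines, incubated at 35°C. Cation-adjusted Mueller-Hinton broth for nonfastidious organisms and staphylococci. Streptococci tested in the same broth with 3% lysed horse blood. Anaerobes tested in supplemented Brucella broth inside an anaerobe chamber (5% CO2, 5% H2, 90% N2), read after 48 h. Strains were mainly recent clinical isolates with confirmed identity.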

[3] = test system: Staphylococcus haemolyticus; assay: Antibacterial activity against Staphylococcus haemolyticus; format: functional
In short: (§3)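 Broth microdilution MIC following CLSI guidelines, in cation-adjusted Mueller-Hinton broth containing 3% lysed horse blood, incubated at 35°C. Clinical isolates with identity confirmed. Reported as MIC range, MIC50 and MIC90.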

[4] = test system: Salmonella enteritidis; assay: Antibacterial activity against Salmonella enterica serovar Enteritidis; format: functional, Salmonella enterica subsp. enterica serovar Enteritidis; in short: as §1
[5] = test system: Enterococcus faecium; assay: Antibacterial activity against VanB-resistant Enterococcus faecium; format: functional; in short: as §2
[6] = test system: Staphylococcus aureus; assay: Antibacterial activity against oxacillin-resistant Staphylococcus aureus; format: functional; in short: as §2
[7] = test system: Shigella flexneri; assay: Antibacterial activity against Shigella flexneri; format: functional; in short: as §1
[8] = test system: Enterococcus faecalis; assay: Antibacterial activity against VanA-resistant Enterococcus faecalis; format: functional; in short: as §2
[9] = test system: Clostridium perfringens; assay: Antibacterial activity against Clostridium perfringens; format: functional; in short: as §2
[10] = test system: Citrobacter koseri; assay: Antibacterial activity against Citrobacter diversus; format: functional; in short: as §1
[11] = test system: Citrobacter freundii; assay: Antibacterial activity against Citrobacter freundii; format: functional; in short: as §1
[12] = test system: Haemophilus influenzae; assay: Antibacterial activity against beta-lactamase negative Haemophilus influenzae; format: functional
In short: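 Broth microdilution MIC following CLSI guidelines, in Haemophilus test medium at 35°C.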

[13] = test system: Acinetobacter sp.; assay: Antibacterial activity against Acinetobacter sp.; format: functional; in short: as §1
[14] = test system: Prevotella sp.; assay: Antibacterial activity against Prevotella sp.; format: functional
In short: (§4)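 Anaerobic broth microdilution MIC following CLSI guidelines, in supplemented Brucella broth. Run in an anaerobe chamber under 5% CO2, 5% H2 and 90% N2 at 35°C, and read after 48 h. Reported as MIC range, MIC50 and MIC90.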

[15] = test system: Burkholderia cepacia; assay: Antibacterial activity against Burkholderia cepacia; format: functional; in short: as §1
[16] = test system: Streptococcus pneumoniae; assay: Antibacterial activity against levofloxacin-resistant Streptococcus pneumoniae; format: functional; in short: as §2
[17] = test system: Enterococcus gallinarum; assay: Antibacterial activity against Enterococcus gallinarum; format: functional
[18] = test system: Enterococcus faecalis; assay: Antibacterial activity against Enterococcus faecalis; format: functional; in short: as §2
[19] = test system: Shigella dysenteriae; assay: Antibacterial activity against Shigella dysenteriae; format: functional
[20] = test system: Fusobacterium nucleatum; assay: Antibacterial activity against Fusobacterium nucleatum; format: functional; in short: as §4
[21] = test system: Fusobacterium sp.; assay: Antibacterial activity against Fusobacterium sp.; format: functional; in short: as §4
[22] = test system: Moraxella catarrhalis; assay: Antibacterial activity against beta-lactamase positive Moraxella catarrhalis; format: functional
[23] = test system: Alloiococcus otitis; assay: Antibacterial activity against Alloiococcus otitidis; format: functional
In short: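 MIC by broth microdilution following CLSI guidelines, in cation-adjusted Mueller-Hinton broth with 3% lysed horse blood. Incubated at 35°C and read after 48 h. Reported as MIC range, MIC50 and MIC90.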

[24] = test system: Klebsiella pneumoniae; assay: Antibacterial activity against Klebsiella pneumoniae; format: functional; in short: as §1
[25] = test system: Klebsiella aerogenes; assay: Antibacterial activity against Enterobacter aerogenes; format: functional; in short: as §1
[26] = test system: Streptococcus sanguinis; assay: Antibacterial activity against Streptococcus sanguis; format: functional
In short: (§5)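 Broth microdilution MIC following CLSI guidelines, in cation-adjusted Mueller-Hinton broth with 3% lysed horse blood. Plates incubated at 35°C. Clinical isolates and reference strains, with identity confirmed by standard microbiological methods.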

[27] = test system: Streptococcus pneumoniae; assay: Antibacterial activity against penicillin-intermediate resistant Streptococcus pneumoniae; format: functional; in short: as §2
[28] = test system: Proteus vulgaris; assay: Antibacterial activity against Proteus vulgaris; format: functional; in short: as §1
[29] = test system: Staphylococcus aureus; assay: Antibacterial activity against vancomycin-intermediate Staphylococcus aureus; format: functional; in short: as §2
[30] = test system: Staphylococcus epidermidis; assay: Antibacterial activity against oxacillin-susceptible Staphylococcus epidermidis; format: functional
In short: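 MIC by CLSI broth microdilution for nonfastidious organisms, in cation-adjusted Mueller-Hinton broth incubated at 35°C.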

[31] = test system: Prevotella melaninogenica; assay: Antibacterial activity against Prevotella melaninogenica; format: functional; in short: as §4
[32] = test system: Klebsiella oxytoca; assay: Antibacterial activity against Klebsiella oxytoca; format: functional; in short: as §1
[33] = test system: Enterococcus casseliflavus; assay: Antibacterial activity against Enterococcus casseliflavus; format: functional
[34] = test system: Streptococcus agalactiae; assay: Antibacterial activity against Streptococcus agalactiae; format: functional; in short: as §3
[35] = test system: Streptococcus viridans; assay: Antibacterial activity against Streptococcus viridans; format: functional; in short: as §5
[36] = test system: Corynebacterium jeikeium; assay: Antibacterial activity against Corynebacterium jeikeium; format: functional; in short: as §3
[37] = test system: Bacteroides fragilis; assay: Antibacterial activity against Bacteroides fragilis; format: functional; in short: as §4
[38] = test system: Listeria monocytogenes; assay: Antibacterial activity against Listeria monocytogenes; format: functional; in short: as §3
[39] = test system: Peptoniphilus asaccharolyticus; assay: Antibacterial activity against Peptostreptococcus asaccharolyticus; format: functional; in short: as §4
[40] = test system: Streptococcus pneumoniae; assay: Antibacterial activity against penicillin-resistant Streptococcus pneumoniae; format: functional; in short: as §2
[41] = test system: Staphylococcus warneri; assay: Antibacterial activity against Staphylococcus warneri; format: functional; in short: as §1
[42] = test system: Staphylococcus saprophyticus; assay: Antibacterial activity against Staphylococcus saprophyticus; format: functional; in short: as §1
[43] = test system: Anaerococcus prevotii; assay: Antibacterial activity against Peptostreptococcus prevotii; format: functional; in short: as §4
[44] = test system: Clostridioides difficile; assay: Antibacterial activity against Clostridium difficile; format: functional; in short: as §4
[45] = test system: Streptococcus pneumoniae; assay: Antibacterial activity against penicillin-susceptible Streptococcus pneumoniae; format: functional; in short: as §2
[46] = test system: Actinomyces sp.; assay: Antibacterial activity against Actinomyces sp.; format: functional
[47] = test system: Enterococcus faecium; assay: Antibacterial activity against VanA-resistant Enterococcus faecium; format: functional; in short: as §2
[48] = test system: Stenotrophomonas maltophilia; assay: Antibacterial activity against Stenotrophomonas maltophilia; format: functional; in short: as §1
[49] = test system: Streptococcus pyogenes; assay: Antibacterial activity against Streptococcus pyogenes; format: functional; in short: as §5

Cc1c(N2CC[C@@H]([C@H](C)N)C2)c(F)cc2c(=O)n(N)c(=O)n(C3CC3)c12
4 µg/mL: MIC90 [10] | MIC50 [11] | MIC90 [24] | MIC50 [25] | MIC90 [37]
1 µg/mL: MIC50 [1] | MIC90 [4] | MIC90 [7] | MIC50 [10] | MIC50 [13] | MIC90 [14] | MIC90 [19] | MIC [28] | MIC90 [31] | MIC50 [32] | MIC50 [47]
0.004 µg/mL: MIC50 [23]
0.008 µg/mL: MIC90 [23]
0.125 µg/mL: MIC50 [3] | MIC50 [6] | MIC [8] | MIC50 [12] | MIC50 [18] | MIC [29] | MIC50 [38] | MIC90 [42]
16 µg/mL: MIC90 [11]
0.06 µg/mL: MIC90 [16] | MIC [20] | MIC [21] | MIC90 [27] | MIC [30] | MIC [41] | MIC50 [42]
0.5 µg/mL: MIC90 [2] | MIC90 [3] | MIC50 [4] | MIC [5] | MIC50 [7] | MIC50 [9] | MIC50 [19] | MIC90 [22] | MIC50 [44] | MIC [46]
64 µg/mL: MIC90 [15] | MIC90 [48]
8 µg/mL: MIC90 [13] | MIC90 [25] | MIC50 [48]
0.25 µg/mL: MIC50 [2] | MIC90 [6] | MIC90 [12] | MIC50 [14] | MIC50 [17] | MIC90 [17] | MIC90 [18] | MIC50 [22] | MIC50 [31] | MIC50 [33] | MIC90 [33] | MIC50 [36] | MIC90 [36] | MIC90 [38]
0.03 µg/mL: MIC50 [16] | MIC50 [26] | MIC90 [26] | MIC50 [27] | MIC50 [34] | MIC90 [34] | MIC50 [35] | MIC90 [35] | MIC [39] | MIC50 [40] | MIC90 [40] | MIC [43] | MIC50 [45] | MIC90 [45] | MIC50 [49] | MIC90 [49]
32 µg/mL: MIC50 [15]
2 µg/mL: MIC90 [1] | MIC90 [9] | MIC50 [24] | MIC90 [32] | MIC50 [37] | MIC90 [44] | MIC90 [47]

C[C@H]1NCc2cc(-c3ccc4c(=O)c(C(=O)O)cn(C5CC5)c4c3OC(F)F)ccc21 [GARENOXACIN]
0.06 µg/mL: MIC50 [1] | MIC50 [3] | MIC50 [22] | MIC90 [22] | MIC [30] | MIC90 [42]
0.125 µg/mL: MIC90 [4] | MIC90 [7] | MIC50 [10] | MIC50 [13] | MIC90 [19] | MIC [20] | MIC [21] | MIC50 [26] | MIC50 [32] | MIC50 [34] | MIC90 [34] | MIC50 [35] | MIC90 [40] | MIC50 [45] | MIC90 [45] | MIC [46] | MIC50 [49]
≤ 0.001 µg/mL: MIC50 [23] | MIC90 [23]
0.008 µg/mL: MIC50 [12]
8 µg/mL: MIC50 [47] | MIC90 [48]
> 64 µg/mL: MIC90 [11] | MIC90 [15] | MIC90 [25]
2 µg/mL: MIC50 [2] | MIC50 [6] | MIC90 [6] | MIC [8] | MIC90 [16] | MIC50 [18] | MIC50 [25] | MIC90 [32] | MIC90 [37]
16 µg/mL: MIC90 [13] | MIC90 [47]
4 µg/mL: MIC90 [2] | MIC90 [3] | MIC [5] | MIC90 [18] | MIC50 [48]
0.2 µg/mL: MIC90 [17]
1 µg/mL: MIC90 [1] | MIC90 [9] | MIC50 [11] | MIC90 [14] | MIC50 [16] | MIC90 [24] | MIC [29] | MIC90 [31] | MIC90 [44]
0.015 µg/mL: MIC [39] | MIC [43]
32 µg/mL: MIC50 [15]
0.03 µg/mL: MIC50 [4] | MIC50 [7] | MIC90 [12] | MIC50 [19] | MIC50 [40] | MIC [41] | MIC50 [42]
0.25 µg/mL: MIC90 [10] | MIC50 [14] | MIC50 [17] | MIC50 [24] | MIC90 [26] | MIC50 [27] | MIC90 [27] | MIC [28] | MIC50 [31] | MIC50 [33] | MIC90 [35] | MIC50 [36] | MIC90 [36] | MIC50 [38] | MIC90 [49]
0.5 µg/mL: MIC50 [9] | MIC90 [33] | MIC50 [37] | MIC90 [38] | MIC50 [44]

Source: ChEMBL document CHEMBL1147105, “In vitro and in vivo activities of PD 0305970 and PD 0326448, new bacterial gyrase/topoisomerase inhibitors with potent antibacterial activities versus multidrug-resistant gram-positive and fastidious organism groups” (2007)
